Source: ChEMBL document CHEMBL1926507, “Discovery of a new class of bicyclic substituted hydroxyphenylmethanones as 17β-hydroxysteroid dehydrogenase type 2 (17β-HSD2) inhibitors for the treatment of osteoporosis” (Eur J Med Chem, 2012)

Key:
[1] = biological target: T1, 17-beta-hydroxysteroid dehydrogenase type 2 (Homo sapiens) (UniProt P37059); test: Inhibition of human microsomal 17beta-HSD2 using [2,4,6,7-3H]E2 as substrate at 1 uM after 20 mins by radioflow detector
T1 sequence (whole entry): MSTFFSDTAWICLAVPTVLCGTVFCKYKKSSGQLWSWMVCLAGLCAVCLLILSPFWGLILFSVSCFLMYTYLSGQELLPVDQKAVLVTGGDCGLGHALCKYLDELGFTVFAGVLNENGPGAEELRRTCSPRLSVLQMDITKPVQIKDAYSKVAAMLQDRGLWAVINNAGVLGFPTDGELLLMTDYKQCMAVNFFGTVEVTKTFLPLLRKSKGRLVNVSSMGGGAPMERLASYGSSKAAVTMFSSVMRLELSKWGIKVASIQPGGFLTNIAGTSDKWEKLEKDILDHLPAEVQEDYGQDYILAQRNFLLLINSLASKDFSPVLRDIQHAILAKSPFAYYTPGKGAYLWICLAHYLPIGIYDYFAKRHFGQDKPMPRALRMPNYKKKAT
Summary of the method: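 Microsomal fraction from human placenta incubated at 37 °C for 20 min with NAD+ (1500 µM), inhibitor and unlabeled plus [2,4,6,7-3H]-E2 (final 500 nM). Phosphate buffer 50 mM with 20% glycerol and 1 mM EDTA. Inhibitor stocks made in DMSO. Reaction stopped with HgCl2 and extracted with ether. E2 and E1 separated by HPLC with radioflow detection. Values are the mean of three determinations.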

[2] = biological target: T2, 17-beta-hydroxysteroid dehydrogenase type 1 (Homo sapiens) (UniProt P14061); test: Inhibition of human cytosolic 17beta-HSD1 using [2,4,6,7-3H]E1 as substrate at 1 uM after 10 mins by radioflow detector
T2 sequence (whole entry): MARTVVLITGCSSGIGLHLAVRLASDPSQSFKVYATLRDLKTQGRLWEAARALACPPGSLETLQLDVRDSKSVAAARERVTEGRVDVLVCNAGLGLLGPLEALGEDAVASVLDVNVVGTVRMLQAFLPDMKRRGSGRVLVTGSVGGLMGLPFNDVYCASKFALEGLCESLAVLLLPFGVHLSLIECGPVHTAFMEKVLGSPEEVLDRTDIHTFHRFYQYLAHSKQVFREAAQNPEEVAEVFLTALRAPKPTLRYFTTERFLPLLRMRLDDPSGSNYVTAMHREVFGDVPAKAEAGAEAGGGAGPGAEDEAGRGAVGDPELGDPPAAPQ
Summary of the method: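 Cytosolic fraction from human placenta incubated with NADH (500 µM), test compound and unlabeled plus [2,4,6,7-3H]-E1 (final 500 nM) for 10 min at 37 °C. Phosphate buffer 50 mM with 20% glycerol and 1 mM EDTA. Inhibitor stocks made in DMSO. Reaction stopped with HgCl2 and extracted with ether. Substrate and product separated by HPLC with radioflow detection. Values are the mean of three determinations.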

Homo sapiens = species on record: Homo sapiens; test: Selectivity ratio of IC50 for human cytosolic 17beta-HSD1 to IC50 for human microsomal 17beta-HSD2
Summary of the method: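 Ratio calculated as IC50(17β-HSD1)/IC50(17β-HSD2). 17β-HSD1 was measured in placental cytosol with [3H]-E1 + E1 (500 nM) and NADH (0.5 mM). 17β-HSD2 was measured in placental microsomes with [3H]-E2 + E2 (500 nM) and NAD+ (1.5 mM). Each IC50 is the mean of three determinations.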

[3] = biological target: T3, 17-beta-hydroxysteroid dehydrogenase type 1 (Homo sapiens, UniProt P14061); test: Inhibition of human cytosolic 17beta-HSD1 in cell-free system using [2,4,6,7-3H]E1 as substrate after 10 mins by radioflow detector
T3 sequence (P14061 whole entry): T2 sequence (whole entry)

[4] = biological target: T4, 17-beta-hydroxysteroid dehydrogenase type 2 (Homo sapiens, UniProt P37059); test: Inhibition of human microsomal 17beta-HSD2 in cell-free system using [2,4,6,7-3H]E2 as substrate after 20 mins by radioflow detector
T4 sequence (P37059 whole entry): T1 sequence (whole entry)

[5] = biological target: Estrogen receptor beta (Homo sapiens) (UniProt Q92731); test: Displacement of [3H]E2 from human recombinant ERbeta after 1 hr by liquid scintillation counting relative to estradiol
Chain of Estrogen receptor beta (Homo sapiens) (Q92731 whole entry): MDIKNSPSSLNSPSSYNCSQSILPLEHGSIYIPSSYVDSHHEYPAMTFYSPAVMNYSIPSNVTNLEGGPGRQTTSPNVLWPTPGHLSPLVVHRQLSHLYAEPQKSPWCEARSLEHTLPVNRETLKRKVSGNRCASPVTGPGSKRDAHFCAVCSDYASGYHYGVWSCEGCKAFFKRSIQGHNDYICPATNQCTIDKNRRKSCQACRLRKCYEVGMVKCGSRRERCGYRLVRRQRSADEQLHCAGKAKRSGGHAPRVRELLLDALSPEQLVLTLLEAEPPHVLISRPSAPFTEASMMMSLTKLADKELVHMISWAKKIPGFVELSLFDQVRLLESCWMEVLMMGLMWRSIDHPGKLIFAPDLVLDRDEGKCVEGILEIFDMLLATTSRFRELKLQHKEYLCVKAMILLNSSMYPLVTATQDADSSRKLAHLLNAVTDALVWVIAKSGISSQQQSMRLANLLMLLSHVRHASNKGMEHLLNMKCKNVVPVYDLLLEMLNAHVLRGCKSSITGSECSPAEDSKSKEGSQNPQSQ
Summary of the method: (§1)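 Recombinant human ERα or ERβ (0.25 pmol) incubated with [3H]-E2 (10 nM) and test compound for 1 h at room temperature, DMSO 5% final. Non-specific binding defined with diethylstilbestrol. Receptor-ligand complexes captured on hydroxyapatite, washed, resuspended in ethanol, and counted by liquid scintillation. IC50 for [3H]-E2 displacement taken from sigmoidal curves. RBA = IC50(E2)/IC50(compound) × 100, with unlabeled E2 as reference.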

[6] = biological target: T5, Estrogen receptor (Homo sapiens) (UniProt P03372); test: Displacement of [3H]E2 from human recombinant ERalpha after 1 hr by liquid scintillation counting relative to estradiol; summary of the method: as §1
T5 sequence (whole entry): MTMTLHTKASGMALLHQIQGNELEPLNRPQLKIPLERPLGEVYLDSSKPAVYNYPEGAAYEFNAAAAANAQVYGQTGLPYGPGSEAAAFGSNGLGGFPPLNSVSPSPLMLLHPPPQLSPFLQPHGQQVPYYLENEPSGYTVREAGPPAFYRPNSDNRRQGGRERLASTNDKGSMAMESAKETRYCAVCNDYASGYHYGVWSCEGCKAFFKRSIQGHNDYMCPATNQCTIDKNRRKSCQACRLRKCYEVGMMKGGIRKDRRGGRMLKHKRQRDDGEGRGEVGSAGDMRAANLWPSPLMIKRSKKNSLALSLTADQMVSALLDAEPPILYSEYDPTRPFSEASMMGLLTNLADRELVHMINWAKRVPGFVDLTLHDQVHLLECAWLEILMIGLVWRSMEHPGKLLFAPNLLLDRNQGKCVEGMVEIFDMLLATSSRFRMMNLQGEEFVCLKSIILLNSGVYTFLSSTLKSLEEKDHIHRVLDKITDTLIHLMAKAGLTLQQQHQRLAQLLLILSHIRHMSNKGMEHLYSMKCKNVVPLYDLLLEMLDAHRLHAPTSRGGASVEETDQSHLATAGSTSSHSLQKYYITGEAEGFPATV

Structure (SMILES) | inhibition [1] [%] | inhibition [2] [%] | Ratio IC50 (Homo sapiens) | IC50 [3] [nM] | IC50 [4] [nM] | RBA [5] [%] | RBA [6] [%]
O=C(c1cccc(O)c1)c1cccc(-c2ccc(O)cc2F)n1 | 56 | 64 |  |  |  |  | 
O=C(c1ccc(F)c(O)c1)c1ccc(-c2ccc(O)c(Cl)c2)cn1 | 87 | 50 | 7 | 1010 | 153 |  | 
O=C(c1cccc(O)c1)c1cccc(-c2cccc(O)c2)n1 | < 10 | < 10 |  |  |  |  | 
O=C(c1cccc(O)c1)c1cccc(-c2ccccc2O)n1 | < 10 | < 10 |  |  |  |  | 
O=C(c1ccc(-c2ccc(O)c(F)c2)cc1)c1cccc(O)c1 | 68 | 26 | 5 | 2430 | 525 |  | 
O=C(c1ccc(-c2ccc(O)c(Cl)c2)cc1)c1cccc(O)c1 | 92 | 66 | 4 | 571 | 153 | < 0.1 | < 0.1
Cc1cc(-c2ccc(C(=O)c3cccc(O)c3)cc2)ccc1O | 90 | 58 | 3 | 413 | 132 | < 0.1 | < 0.1
Cc1cc(-c2ccc(C(=O)c3ccc(F)c(O)c3)nc2)ccc1O | 84 | 47 | 13 | 1270 | 101 | < 0.1 | < 0.1
O=C(c1cccc(O)c1)c1cccc(-c2ccc(O)cc2)n1 | 16 | < 10 |  |  |  |  | 
Cc1cc(-c2ccc(C(=O)c3ccc(F)c(O)c3)cc2)ccc1O | 98 | 79 | 9 | 289 | 34 | < 0.1 | < 0.1
Cc1cc(-c2ccc(C(=O)c3cccc(O)c3)cn2)ccc1O | 84 | 58 | 3 | 567 | 220 |  | 
Cc1cc(-c2ccc(C(=O)c3cccc(O)c3)s2)ccc1O |  |  | 0.02 |  |  |  | 
O=C(c1ccc(-c2ccc(O)cc2Cl)cc1)c1cccc(O)c1 | 80 | 43 | 11 | 1760 | 176 |  | 
Cc1cc(-c2cccc(C(=O)c3cccc(O)c3)c2)ccc1O | 77 | 50 | 1 | 475 | 379 |  | 
Cc1cc(O)ccc1-c1cccc(C(=O)c2cccc(O)c2)n1 | 18 | < 10 |  |  |  |  | 
Cc1cc(-c2ccc(C(=O)c3ccc(F)c(F)c3)cc2)ccc1O | 11 | 16 |  |  |  |  | 
O=C(c1ccc(-c2ccc(O)c(Cl)c2)cc1)c1ccc(F)c(O)c1 | 100 | 95 | 2 | 53 | 24 | < 0.1 | < 0.1

Continued, values first:

inhibition [1] [%] | inhibition [2] [%] | Ratio IC50 (Homo sapiens) | IC50 [3] [nM] | IC50 [4] [nM] | RBA [5] [%] | RBA [6] [%] | Structure (SMILES)
100 | 84 | 5 | 159 | 31 | < 0.1 | < 0.1 | Cc1cc(-c2ccc(C(=O)c3cc(O)cc(F)c3)cc2)ccc1O
55 | < 10 | 81 | 60600 | 752 |  |  | O=C(c1cccc(O)c1)c1cccc(-c2ccc(O)c(Cl)c2)n1
62 | < 10 | 30 | 22400 | 757 |  |  | Cc1cc(-c2cccc(C(=O)c3ccc(F)c(O)c3)n2)ccc1O
28 | < 10 |  |  |  |  |  | Cc1cc(-c2cccc(C(=O)c3ccc(C)c(O)c3)n2)ccc1O
57 | < 10 |  |  |  |  |  | Cc1cc(-c2cccc(C(=O)c3cc(O)cc(F)c3)n2)ccc1O
40 | 47 |  |  |  |  |  | O=C(c1cccc(O)c1)c1cccc(-c2ccc(O)c(F)c2)n1
73 | 24 | 21 | 5480 | 260 | < 0.1 | < 0.1 | Cc1cc(-c2ccc(C(=O)c3cccc(O)c3)nc2)ccc1O
84 | < 10 |  |  |  |  |  | Cc1cc(-c2cccc(C(=O)c3cccc(O)c3)n2)ccc1O
